RGS4 block: human RGS4 inhibition; P49798; HEK293 M3R/RGS4 inducible, Fluo-4 calcium flux; hits give high values; triggered by carbachol at its EC20; B-score at 10 µM; 310,000 compounds, 0.45% hits; AID 463165;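 active = B-score, a plate-corrected calcium signal, over three deviations above library mean, with baseline fluorescence within five deviations of library mean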;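 also: RGS4 expression induced by doxycycline in cells with stable M3 receptor; B-score is computed from the integrated fluorescence ratio over baseline after carbachol; higher B-score means a larger calcium signal and so more RGS4 inhibition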
Target sequence (P49798 whole entry, looked up): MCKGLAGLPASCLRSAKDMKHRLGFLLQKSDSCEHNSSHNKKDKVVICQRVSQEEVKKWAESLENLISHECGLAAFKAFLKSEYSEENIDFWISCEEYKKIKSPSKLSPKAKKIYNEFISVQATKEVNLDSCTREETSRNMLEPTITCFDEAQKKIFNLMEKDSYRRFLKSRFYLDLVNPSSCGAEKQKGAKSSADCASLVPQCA
MrgX1 agonist: human MrgX1 receptor agonism, primary screen. Q96LB2. MrgX1-HEK293 cells, Fluo-4 calcium fluorescence, agonist mode; hits give high values. B-score at 10 µM. 310,000 compounds, 0.44% hits;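 active = calcium response B-score plate-corrected fluorescence ratio at least 3 library SD, with starting fluorescence B-score inside 5 SD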
Target sequence (Q96LB2 whole entry, looked up): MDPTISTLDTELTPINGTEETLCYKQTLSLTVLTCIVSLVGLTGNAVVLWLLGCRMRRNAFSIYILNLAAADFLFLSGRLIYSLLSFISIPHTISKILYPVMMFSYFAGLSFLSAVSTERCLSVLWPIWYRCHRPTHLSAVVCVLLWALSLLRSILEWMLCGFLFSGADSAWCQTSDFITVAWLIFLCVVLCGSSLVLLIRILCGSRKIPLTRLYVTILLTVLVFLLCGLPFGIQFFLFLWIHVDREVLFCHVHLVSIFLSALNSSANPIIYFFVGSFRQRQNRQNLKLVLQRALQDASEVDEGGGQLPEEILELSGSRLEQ
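System: HEK293 cells stably expressing human MrgX1 receptor; Dosing: test compound in the initial addition of three; Schedule: overnight plating, then 30 min 37 °C plus 30 min room-temperature dye loading; Detection: kinetic calcium dye fluorescence, Fluo-4 NW; Controls: per-plate positive and negative controls for Z′ factor.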
MrgX1 allo act: human MrgX1 positive allosteric modulation, primary screen; Q96LB2; MrgX1-HEK293, Fluo-4 calcium flux, FDSS; hits give high values; B-score at 10 µM; 310,000 compounds, 0.63% hits; AID 588675;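 active = plate-corrected calcium response at least 3 library SD above typical, normal starting fluorescence, not activating the receptor alone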;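 also: compound read alongside a low EC10 to EC30 dose of BAM8-22 agonist; peak minus trough fluorescence over baseline measured at the second addition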
RGS4 act: RGS4 potentiation or activation | HEK293 M3R/inducible RGS4, carbachol calcium flux Fluo4; hits give low values | B-score at 10 µM | 310,000 compounds, 0.92% hits | AID 463111;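 active = B-score of the integrated calcium signal more than 4 SD below the library mean, with starting fluorescence not abnormally high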;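 also: negative B-score means reduced calcium response which marks RGS4 activation or potentiation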
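Also added: carbachol at ECmax as muscarinic agonist stimulus; Assay system: HEK293 cells with stable M3R and inducible RGS4; Timing: overnight RGS4 induction, 30 min dye load 37 °C, 20 min compound RT; Measured by: Fluo4-AM (2 µM) calcium-flux fluorescence, kinetic read.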
MrgX1 antag: antagonists of human MrgX1 receptor | B-score at 10 µM | Q96LB2 | MRGX1-HEK293 calcium flux, Fluo-4, BAM8-22 antagonism; hits give low values | 310,000 compounds, 1.3% hits;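 active = calcium-response B-score plate-corrected more than 3 library SD below zero, starting fluorescence within 5 deviations, no agonist response on first addition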;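 also: peak minus trough fluorescence over baseline after final BAM8-22 challenge near maximal dose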
MrgX1 PAM conf: confirmation of human MrgX1 receptor positive allosteric modulators; shares compounds with MrgX1 allo act; MrgX1-HEK293, Fluo-4 calcium fluorescence, FDSS; activation (ratio percentage), % at 10 µM; 1,200 compounds, 13% hits;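 active = ratio at least 3 SD above the weak peptide control, stable starting fluorescence, no direct agonism earlier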;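 also: compound followed by low BAM8-22 agonist challenge near EC20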
HEK293 Ca flux: counter-screen for MrgX1 antagonists: effect in parental HEK293 cells. shares compounds with MrgX1 antag. Fluo-4 calcium fluorescence, FDSS. fluorescence ratio F(max-min)/F0 at 10 µM. 4,000 compounds, 2% hits. AID 624111;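 active = duplicate-averaged calcium fluorescence ratio at least three times the standard deviation of buffer wells, a nonspecific response in parental cells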
HEK293 Ca counter: counter-screen for MrgX1 allosteric activators: effect in parental HEK293 cells. shares compounds with MrgX1 antag. parental HEK293 calcium flux, Fluo-4 fluorescence ratio; hits give high values. fluorescence ratio F(max-min)/F0 at 10 µM. 4,000 compounds, 0.4% hits;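 active = calcium fluorescence ratio, averaged over duplicates, at least 3 SD of the buffer-well ratio, meaning a nonspecific response in receptor-free cells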;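 also: untransfected parental HEK293 lacking MrgX1 used as counterscreen for MrgX1 allosteric activators; fluorescence change taken during the second addition on a kinetic imager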
HEK293 Ca cntr2: MrgX1 activator counter-screen hit in parental HEK293 cells. shares compounds with MrgX1 antag. Fluo-4 calcium fluorescence (FDSS); hits give high values. AID 624115. 4,000 compounds, 8.7% hits. fluorescence ratio F(max-min)/F0 at 10 µM;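 active = calcium fluorescence ratio at least three times the spread of buffer wells, meaning a non-specific response in parental cells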
The depositor's hits bear a star; i = inactive; . = no result given. A selection: hits, their analogues and other compounds. The true share with any hit is near 3.5%.

SMILES	RGS4 block	MrgX1 agonist	MrgX1 allo act	RGS4 act	MrgX1 antag	MrgX1 PAM conf	HEK293 Ca flux	HEK293 Ca counter	HEK293 Ca cntr2
COc1ccc(-c2c(C)n([O-])c3c([n+]2=O)CCCCC3)cc1OC	i	i	i	i	i	.	.	.	.
CCc1cc(=O)n2[nH]c(-c3ccccc3)c(-c3ccccc3)c2n1	i	i	i	i	i	.	.	.	.
COCCNC(=O)c1cccc(OC2CCN(Cc3ccc(OC(F)F)cc3)CC2)c1	i	i	i	i	i	.	.	.	.
CCN1CCN(c2nc(Nc3ccc(NC(C)=O)cc3)nc(Nc3ccc(NC(C)=O)cc3)n2)CC1	i	i	29*	i	i	i	i	i	i
CCOC(=O)c1c(S(=O)(=O)NCC(C)c2ccccc2)c(C)n(C)c1C (stereo not given)	i	i	i	i	i	.	.	.	.
CC(SCc1ccccc1)C(=O)Nc1ccccc1Br (stereo not given)	i	i	6.5*	i	i	i	i	i	i
Cc1cnn(-c2cc(Oc3ccccc3)ncn2)c1	i	i	8.8*	i	i	i	i	i	i
CCN(c1ccccc1)S(=O)(=O)c1ccc(N)c(OC)c1	i	i	6.6*	i	i	i	i	i	i
Cc1ccc2nc(NCCCO)nc(-c3ccccc3)c2c1	i	i	11*	i	i	i	i	i	i
O=C(O)c1c2c(nc3ccccc13)/C(=C/c1c(F)cccc1F)CCC2	i	i	8.2*	i	i	i	i	i	i
COc1ccc2cc(/C=C/C(=O)c3ccco3)c(Cl)nc2c1	i	i	i	i	i	.	.	.	.
CCN(CC)S(=O)(=O)c1cccc(NC2=NCC(C)S2)c1 (stereo not given)	i	i	9.1*	i	i	i	i	i	i
Cc1ccc(S(=O)(=O)N2CCCC2C(=O)OCC(=O)Nc2ccc3c(c2)OCO3)cc1 (stereo not given)	i	i	17*	i	i	i	i	i	i
O=C(C1CCCO1)N1CCN(S(=O)(=O)c2ccc(Cl)cc2)CC1 (stereo not given)	i	i	15*	i	i	i	i	i	i
C/C(=C\C(=O)C(F)(F)F)Nc1ccc(C)cc1	i	i	7.7*	i	i	13%*	i	i	i
COc1cccc(/C=N/n2c(N)c(S(=O)(=O)c3cccs3)c3nc4ccccc4nc32)c1OC	i	i	i	i	i	.	.	.	.
COc1ccc(-c2cc(C(=O)N3CCN(c4ncccn4)CC3)c3ccccc3n2)c(OC)c1	i	i	7.4*	i	i	i	i	i	71*
CCC1(C)NC(=O)N(CC(=O)N2N=C(c3ccccc3)CC2c2ccc(OC)cc2)C1=O (stereo not given)	i	i	i	i	i	.	.	.	.
O=C(COC(=O)c1cc(=O)[nH]c2ccccc12)NC1CCCCCCC1	i	i	9.7*	i	i	i	i	i	i
CCSc1nc2ccccc2c(=O)n1Cc1ccc(F)cc1	i	i	9.8*	i	i	i	i	i	i
Cc1cc(C)cc(N(C(=O)Cc2cccs2)C(C(=O)NC2CCCCC2)c2ccccn2)c1 (stereo not given)	i	i	i	i	i	.	.	.	.
O=C1/C(=C/c2cccs2)SC(=S)N1c1cccc(O)c1	i	i	i	i	i	.	.	.	.
Nc1ncnc2c1ncn2[C@H]1C[C@H](O)[C@@H](COP(=O)(O)O)O1	i	i	i	i	i	.	.	.	.
Cc1ccc(-n2nc(-c3ccco3)cc2C(=O)O)cc1	i	i	25*	i	i	5.6%*	i	i	i
CCOc1ccc(C2c3c(oc4ccccc4c3=O)C(=O)N2c2ccc(C)cn2)cc1OC (stereo not given)	i	i	i	i	i	.	.	.	.
SMILES	RGS4 block	MrgX1 agonist	MrgX1 allo act	RGS4 act	MrgX1 antag	MrgX1 PAM conf	HEK293 Ca flux	HEK293 Ca counter	HEK293 Ca cntr2
CN1CCc2c(OCC(=O)N3CCC(Cc4ccccc4)CC3)cccc2C1=O	i	i	9.8*	i	i	i	i	i	i
Cc1cccc(NC(=O)CSc2nc(N)cc(N)n2)c1	i	i	i	i	i	.	.	.	.
COc1cc(/C=C2\SC(=O)N(CCN)C2=O)ccc1OS(=O)(=O)c1cc(C)ccc1C	i	.	.	i	.	.	.	.	.
Cc1ccc2c(CN3CCC(C)CC3)cc(=O)oc2c1	i	i	i	i	i	.	.	.	.
CCC(Sc1nc(N)c(NC(=O)c2ccc(OC)cc2)c(=O)[nH]1)C(=O)O (stereo not given)	i	i	i	i	i	.	.	.	.
Cc1ccc(CNC(=O)CN(C(=O)C2(C)CC(=O)N=C3C=CC=CN32)c2cccc(C)c2C)cc1 (stereo not given)	i	i	i	i	i	.	.	.	.
CC(=O)NC(CC(=O)Oc1ccc(C)cc1Br)c1ccccc1 (stereo not given)	i	i	i	i	i	.	.	.	.
O=C(OCC(=O)N1CCCCC1)c1cc(NS(=O)(=O)c2ccc(Cl)c([N+](=O)[O-])c2)ccc1O	i	i	i	i	i	.	.	.	.
Cc1ccc(S(=O)(=O)NC(=S)NC2CCCCC2)cc1	i	i	10*	i	i	i	i	i	i
COc1ccc(CN(C)C(=O)c2oc3ccccc3c2CSC)cc1F	i	i	8*	i	i	i	i	i	i
COc1ccc(OCCC(=O)NCC23CC4CC(CC(C4)C2)C3)cc1	i	i	8.9*	i	i	i	i	i	i
COc1ccc(OCC(=O)NNC(=S)NC(=O)c2ccc(Br)o2)cc1	i	i	i	i	i	.	.	.	.
CCc1cc(=O)n2c([nH]c3ccccc32)c1C#N	i	i	i	i	i	.	.	.	.
Cc1nn(-c2ccccc2)c2nc(C(F)(F)F)[nH]c(=O)c12	i	i	i	i	i	.	.	.	.
